This passage reports fluorescence artifact activation results from PubChem BioAssay AID504382 (The Scripps Research Institute Molecular Screening Center, 2011).

About 460 (18%) of roughly 2,500 compounds were called active. Only a sample is shown. Values without a mark were called inactive.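 How the source made its calls: active means mean activation above a cutoff of low control average plus 3 SD from the earlier screen (cut at about 12% in these data); inactive means the rest.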

A short description of this assay: compound fluorescence interference without thin filaments, confirmation, artefact control for cardiac RTF calcium sensitizer project, biochemical (AID 504382). To be noted: IANBD fluorescence interference counterscreen, buffer, EC20 Ca2+; at 7.2 µM; stronger effect = higher value. The procedure, abridged: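 Technique: fluorescence, 480/540 nm / Medium: MOPS-based buffer with KCl, MgCl2, EGTA, NTA, DTT, pH 7.2 / Probe or stimulus: calcium at EC20 level, 0.472 mM final / Repeats: triplicate wells per compound / Times: 15 min compound exposure at 25 °C / Measure: compound fluorescence interference relative to control well signal range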
For orientation: A counterscreen serves to expose hits that act by an unwanted route or on another target.
For the compound `O=c1[nH]c(O)c(C=Nc2ccccc2Oc2ccccc2)c(=O)[nH]1`, the fluorescence artifact activation is 0.37%.
The same measure for `CCN1C[C@]2(CO)CC[C@H](OC)[C@@]34C5C[C@H]6[C@H](OC)C5[C@](O)(C[C@H]6OC)[C@@H](C(OC)C23)[C@@H]14` (some centres undefined): 2.26%; for `CCCCCCC(=O)N/N=C/c1c(O)n(CCc2ccccc2)c(=O)[nH]c1=O`: 0.04%; for `CN1C[C@H](CO)C=C2c3cccc4[nH]cc(c34)C[C@H]21`: 0.35%.
The value for `CCN(CC)C(=O)c1ccc(NC(=O)COc2ccc([N+](=O)[O-])cc2Cl)cc1` was 0.19%; that for `CN1CCN(Cc2cn(C)c3ccccc23)CC1CCO` (centres undefined) was 10.6%; that for `CN1C(=O)C(=Cc2ccc(N3CCOCC3)o2)C(=O)N(C)C1=O` was 16.2% (active).
The value for `COc1ccc(N2C(=O)NC(=O)/C(=C\c3cn(C)c4ccccc34)C2=O)cc1` was -0.05%; that for `C=CCN1C(=O)/C(=C\c2ccc(N3CCOCC3)o2)C(=O)NC1=S` was 0.23%; that for `COC(=O)C1=C(c2cccc(OC)c2OC)C[C@@H]2CC[C@H]1N2C(=O)NCCCOC(C)C` was 0.79%.
On to `Cc1ccc(-n2c(O)c(C=NCC3CCCO3)c(=O)[nH]c2=O)c(C)c1` (centres undefined), for which the fluorescence artifact activation was 0.07%.
The same measure for `Nc1c(C(=O)NCC2CCCO2)c2nc3ccccc3nc2n1Cc1ccco1` (centres undefined): 732% (active); for `CN1C(=O)C(=Cc2ccc(N3CCOCC3)o2)C(=O)N(C)C1=S`: 0.02%.
The same measure for `CCCCN1C(=O)NC(=O)C2(Cc3ccccc3N3CCOCC32)C1=O` (centres undefined): -0.11%; for `CN1C(=O)C(=Cc2ccc(N3CCCCCC3)o2)C(=O)N(C)C1=S`: 35.9% (active); for `C=CCn1c(O)c(C=NC2CCN(Cc3ccccc3)CC2)c(=O)[nH]c1=O`: -0.06%.
The same measure for `CCCCn1c(O)c(C(=O)/C=C/c2c[nH]c3ccccc23)c(=O)[nH]c1=O`: 3%; for `Cc1cccc(-n2c(O)c(/C=C/C=Nc3ccccc3)c(=O)[nH]c2=O)c1`: 59.9% (active).
Take `CC(C)n1c(=O)c(C=Nc2cccc([N+](=O)[O-])c2)c(O)n(CCc2ccccc2)c1=O`: the fluorescence artifact activation is 1.6%.
The value for `CN1CCc2cc3c(c4c2C1Cc1ccccc1-4)OCO3` (centres undefined) was 0.18%; that for `N#CC(C#N)=Cc1ccc(-c2ccccc2F)o1` was 6.89%.
The same measure for `CCc1ccccc1N1C(=O)/C(=C/c2ccc(N3CCN(C)CC3)o2)C(=O)NC1=S`: 119% (active).
Turning to `CCN(CC)c1ccc(N=Cc2c(O)n(Cc3ccco3)c(=O)[nH]c2=O)cc1`, the fluorescence artifact activation was 0.1%.
The same measure for `O=C(CN1CCN(c2ccccc2F)CC1)Nc1cccnc1Cl`: 6.53%.
